Data on 9 molecules can be found in paper PMC2099187 (The Journal of Cell Biology, 2007).

Entries after “also recorded” stand apart in the source; their conditions may differ. Where a SMILES comes first, the peptide text is derived from it.

Data set [1] addresses T1, recombinant human (rh) ECE-1 (Homo sapiens, UniProt P42892).
T1 sequence (P42892 1-770): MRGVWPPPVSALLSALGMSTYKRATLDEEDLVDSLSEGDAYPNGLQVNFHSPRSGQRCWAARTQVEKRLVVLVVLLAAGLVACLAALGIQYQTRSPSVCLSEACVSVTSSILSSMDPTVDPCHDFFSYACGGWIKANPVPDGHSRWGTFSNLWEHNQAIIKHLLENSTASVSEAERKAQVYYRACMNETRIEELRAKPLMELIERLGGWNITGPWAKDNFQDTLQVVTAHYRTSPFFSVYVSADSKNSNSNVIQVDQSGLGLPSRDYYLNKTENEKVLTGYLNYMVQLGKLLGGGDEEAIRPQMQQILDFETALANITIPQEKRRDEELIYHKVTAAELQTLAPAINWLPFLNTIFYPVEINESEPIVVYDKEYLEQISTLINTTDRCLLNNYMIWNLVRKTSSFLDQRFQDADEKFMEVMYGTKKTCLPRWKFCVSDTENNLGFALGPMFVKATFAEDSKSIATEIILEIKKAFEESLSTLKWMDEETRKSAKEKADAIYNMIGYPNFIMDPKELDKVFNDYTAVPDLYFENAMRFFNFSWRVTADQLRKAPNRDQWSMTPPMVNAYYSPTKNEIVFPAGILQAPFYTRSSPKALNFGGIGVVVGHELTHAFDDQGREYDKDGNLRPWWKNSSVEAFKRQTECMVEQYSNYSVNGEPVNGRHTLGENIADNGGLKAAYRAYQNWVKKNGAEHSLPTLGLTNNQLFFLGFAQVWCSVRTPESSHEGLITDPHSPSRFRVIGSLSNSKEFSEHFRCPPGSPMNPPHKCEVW
The data set is described as follows: Peptide degradation by rhECE-1. In kind it is biochemical. As to conditions: for Degradation of peptide by 83 nM rhECE-1 at pH 5.5 or 7.4: 50 mM MES-KOH pH 5.5 or 50 mM Tris-HCl pH 7.4, up to 480 min. In a few lines: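 Where used, the ECE-1 inhibitor (100 μM) was preincubated with enzyme on ice for 30 min at matching pH before substrate was added. Products were resolved by reversed-phase HPLC and identified by MALDI TOF/TOF mass spectrometry.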

The subject of data set [2] is HEK-CLR-RAMP1 cells. The data set is described as follows: Endocytosis and degradation of internalized 125I-His8-CGRP. In kind it is cell-based, human. As to conditions: 30 min after internalization; SM-19712 10 μM, bafilomycin A1 0.15 or 1 μM.
In the next data set the test system is HEK cells. The data set is described as follows: BK-induced Ca2+ signaling, desensitization and resensitization. As to conditions: SM-19712 10 μM; for Effect on response to a single BK challenge ([Ca2+]i): BK 100 nM, thiorphan 1 μM, phosphoramidon 1 μM. In kind it is cell-based, human. In a few lines:
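HEK cells with native B2R were loaded with Fura-2AM and [Ca2+]i read at 37°C, on coverslips or in suspension. Cells were preincubated with BK 100 nM or vehicle (10 min, 37°C), washed, recovered 0–120 min, then rechallenged with BK 100 nM. SM-19712 10 μM, bafilomycin A1 0.15 or 1 μM, or DMSO was preincubated 20–60 min and kept in buffers throughout.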

For data set [3], the system named is HEK-CLR-RAMP1+βARR2-GFP cells. In words: Trafficking and colocalization of β-arrestin2-GFP and CLR/RAMP1. In kind it is cell-based, human. As to conditions: recovery up to 4 h in CGRP-free medium. In a few lines: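 HEK-CLR-RAMP1 cells transiently transfected with β-arrestin2-GFP had surface CLR (HA11) and RAMP1 (Myc) labelled. Cells were given CGRP (2 min to 1 h), washed, and recovered in CGRP-free medium for 1–4 h. SM-19712 10 μM, bafilomycin A1 0.15 or 1 μM, or DMSO was preincubated 20–60 min and kept throughout. After PFA fixation and confocal imaging, β-arrestin2/CLR endosomal colocalization coefficient was measured at 4 h recovery.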

A further data set concerns the target CLR/RAMP1 (Rattus norvegicus, UniProt Q63118+Q9JJ74). The data set is described as follows: pH dependency of 125I-CGRP binding to CLR/RAMP1 membranes. As to conditions: pH 5.5, relative to pH 7.5 (100%).
For data set [4], the system named is HEK-CLR-RAMP1 cells expressing ECE-1c-HSV. The data set is described as follows: Cell surface ECE-1c-HSV by flow cytometry. It is filed as cell-based, human. The following applies: CGRP 100 nM, 30 min, 37°C. Put shortly:
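HEK-CLR-RAMP1 cells transiently expressing ECE-1c-HSV were bound with goat anti-HSV (1 h, 4°C), washed, and exposed to CGRP 100 nM or vehicle (30 min, 37°C). They were then stained with FITC anti-goat (1:200, 1 h, 4°C) and analysed by flow cytometry. Secondary-only background was subtracted; surface signal was expressed relative to 4°C cells (100%).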

The test system of data set [5] is HEK-CLR-RAMP1 cells. The data set is described as follows: CGRP-induced Ca2+ signaling, desensitization and resensitization. It is filed as cell-based, human. Put shortly: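 HEK-CLR-RAMP1 cells were loaded with Fura-2AM; [Ca2+]i read at 37°C. Single challenge used CGRP 30 nM. For desensitization/resensitization: CGRP 100 nM or vehicle (1 h, 37°C), wash, 0–6 h recovery, CGRP 30 nM rechallenge. Variants: SM-19712 10 μM (20–60 min preincubation, kept throughout); ECE-1 or non-targeting siRNA pools, 72 h; transient ECE-1a-d-GFP. Response given as % of vehicle-treated cells, n ≥ 3.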

The next data set deals with SK-N-MC cells. In words: CGRP-induced Ca2+ signaling, desensitization and resensitization. It is filed as cell-based, human. As to conditions: challenge 100 nM. In a few lines:
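SK-N-MC cells (endogenous CLR/RAMP1) were loaded with Fura-2AM for [Ca2+]i at 37°C. Single challenge used CGRP 100 nM. Desensitization: CGRP 100 nM or vehicle (1 h, 37°C), wash, CGRP-free recovery (4 h for resensitization), then CGRP 100 nM rechallenge. SM-19712 10 μM or DMSO was preincubated 20–60 min and kept throughout. Response was expressed as % of vehicle-treated cells.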

The test system of another data set is rhECE-1. The data set is described as follows: rhECE-1. As to conditions: human, 37°C, up to 720 min.
A further data set has as its system HEK-AT1AR cells. The data set is described as follows: Resensitization of ATII-induced Ca2+ signaling. It is filed as cell-based, human. As to conditions: ATII 100 nM 1 h 37°C, wash, 2 h recovery, challenge 100 nM; unpublished data; mean ± SE. In a few lines:
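HEK-AT1AR cells were exposed to ATII (100 nM) or vehicle for 1 h at 37°C, washed, and allowed to recover in agonist-free medium at 37°C. They were then rechallenged with ATII (100 nM) while [Ca2+]i was measured. The [Ca2+]i change is expressed as % of the vehicle-pretreated response. Inhibitor (10 μM) or DMSO was preincubated 20–60 min and kept in buffers throughout. Mean ± SE, n ≥ 3.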

[6] abbreviates: peptide 250 μM, rhECE-1 83 nM, 37°C, HPLC.

Chain of CLR/RAMP1 (Q63118 24-464): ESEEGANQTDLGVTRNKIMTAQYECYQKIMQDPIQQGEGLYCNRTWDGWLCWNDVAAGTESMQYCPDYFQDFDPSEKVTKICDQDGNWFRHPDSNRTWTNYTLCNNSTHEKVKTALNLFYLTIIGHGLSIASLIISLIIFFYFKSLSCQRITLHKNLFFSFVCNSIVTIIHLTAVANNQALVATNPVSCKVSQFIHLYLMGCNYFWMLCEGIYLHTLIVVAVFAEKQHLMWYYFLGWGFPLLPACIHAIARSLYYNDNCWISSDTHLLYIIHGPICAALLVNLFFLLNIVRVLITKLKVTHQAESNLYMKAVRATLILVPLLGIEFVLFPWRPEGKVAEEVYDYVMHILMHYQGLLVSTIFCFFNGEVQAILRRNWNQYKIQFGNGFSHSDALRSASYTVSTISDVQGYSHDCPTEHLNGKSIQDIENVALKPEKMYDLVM
Chain of CLR/RAMP1 (Q9JJ74 27-148): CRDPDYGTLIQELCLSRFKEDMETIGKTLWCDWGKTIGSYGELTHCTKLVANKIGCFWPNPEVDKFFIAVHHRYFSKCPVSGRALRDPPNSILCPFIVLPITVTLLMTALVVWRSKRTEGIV

With `NC(N)=NCCC[C@H](NC(=O)[C@H](Cc1ccccc1)NC(=O)[C@@H]1CCCN1C(=O)[C@H](CO)NC(=O)[C@H](Cc1ccccc1)NC(=O)CNC(=O)[C@@H]1CCCN1C(=O)[C@@H]1CCCN1C(=O)[C@@H](N)CCCN=C(N)N)C(=O)O` [BK, bradykinin] (H-RPPGFSPFR-OH), in data set [1] (setting [6]), the “Degradation of peptide by 83 nM rhECE-1 at pH 5.5 or 7.4” value is “degraded BK at pH 5.5 and 7.4”. Moreover, the “pH dependence of the rate of degradation by rhECE-1” value in [1] (rhECE-1 83 nM, pH 5.5 versus pH 7.4, 37°C, HPLC) is reported as “faster at pH 5.5”.
In the case of `CO/C1=C\C(C)=C\[C@@H](C)[C@@H](O)[C@@H](C)C/C(C)=C/C=C/[C@H](OC)[C@@H]([C@@H](C)[C@@H](O)[C@H](C)[C@@]2(O)C[C@@H](O)[C@H](C)[C@@H](C(C)C)O2)OC1=O` [bafilomycin A1], in the data set on HEK-CLR-RAMP1 cells [2], the “Effect on degradation of internalized 125I-His8-CGRP” value was “prevented degradation”. For the same molecule, the “Effect on desensitization of BK-induced Ca2+ signaling” value in the data set on HEK cells (bafilomycin A1 0.15 or 1 μM) was “had no effect”. In the data set on HEK cells (bafilomycin A1 0.15 or 1 μM, 0–120 min recovery), the “Effect on resensitization of BK-induced Ca2+ signaling” value is given as “had no effect”. The “Effect on localization of CLR (RAMP1) and β-arrestin2 during recovery” value in [3] is “caused retention of CLR, RAMP1, and β-arrestin2 in endosomes for up to 4 h recovery”.
Take `CC(C)C[C@H](NP(=O)(O)O[C@@H]1O[C@@H](C)[C@H](O)[C@@H](O)[C@H]1O)C(=O)N[C@@H](Cc1c[nH]c2ccccc12)C(=O)O` [phosphoramidon]: the “Effect on response to a single BK challenge ([Ca2+]i)” value in the data set on HEK cells is “did not affect responses to a single BK challenge”.
The same measure, in the same setting: with `O=C(O)CNC(=O)C(CS)Cc1ccccc1` (centres unmarked) [thiorphan] the entry was “did not affect responses to a single BK challenge”.
As for Calcitonin gene-related peptide [CGRP], the “Peptide bound to CLR/RAMP1 at endosomal pH 5.5” value with CLR/RAMP1 is around 20%. The “Effect on constitutive endocytosis of ECE-1c-HSV (cell surface ECE-1c)” value in data set [4] is “did not affect this endocytosis”. In data set [1] (pH 5.5, products CGRP[15–26], CGRP[27–37], CGRP[1–24], CGRP[1–26]), the “Bonds hydrolysed by rhECE-1 (major products separated by HPLC)” value is “Gly^14-Leu^15, Lys^24-Asp^25, and Asn^26-Phe^27”. In addition, the “Degradation of peptide by rhECE-1 at endosomal pH 5.5” value in [1] (peptide 250 μM, rhECE-1 83 or 415 nM, 37°C, 50 mM MES-KOH pH 5.5, 0–720 min, reversed-phase HPLC) is recorded as “degraded CGRP in a concentration-dependent manner”. For the same molecule, the “Degradation of peptide by rhECE-1 at extracellular fluid pH 7.4” value in [1] (peptide 250 μM, rhECE-1, 37°C, 50 mM Tris-HCl pH 7.4, reversed-phase HPLC) is “minimal”. For the same molecule, the “Desensitization of CGRP-induced Ca2+ signals by preincubation with agonist” value with HEK-CLR-RAMP1 cells [5] (CGRP 100 nM 1 h 37°C, 0 h recovery, challenge 30 nM) is recorded as “complete desensitization”. In addition, the “Resensitization of responses to CGRP in cells with active ECE-1” value in the data set on HEK-CLR-RAMP1 cells [5] (CGRP 100 nM 1 h, wash, 0–6 h recovery, challenge 30 nM) is reported as “fully resensitized at 4–6 h recovery”. In addition, the “Resensitization of CGRP-induced Ca2+ signaling, HEK cells expressing CLR/RAMP1 alone (control)” value in the data set on HEK-CLR-RAMP1 cells [5] (after 2 h recovery, mean ± SE) is 33 ± 2%. For the same molecule, in the data set on HEK-CLR-RAMP1 cells [5] (at 2 h recovery, mean ± SE), the “Resensitization of CGRP-induced Ca2+ signaling, cells overexpressing ECE-1c” value was determined as 75 ± 5%. Moreover, the “Desensitization of responses to CGRP by preincubation with agonist” value in the data set with SK-N-MC cells (CGRP 100 nM 1 h 37°C) was “completely desensitized”. In the data set with SK-N-MC cells (after 4 h recovery, mean ± SE), the “Resensitization of responses to CGRP” value was determined as 54 ± 5%.
Consider “SCNTATCVTHRLAGLLSRSGGVVKDNFVPTNVGSEAF-NH2”, for which the cleaved bond entry with rhECE-1 is recorded as “Gly14-Leu15, major; also recorded: Lys24-Asp25, major; also recorded: Asn26-Phe27, major”.
For the molecule “angiotensin (AT) I (DRVYIHPFHL; Angiotensin-1; UniProt P01019 25-34, looked up) [ATI]”, the “Degradation of peptide by 83 nM rhECE-1 at pH 5.5 or 7.4” value in data set [1] (setting [6]) was “degraded ATI under the same conditions”.
Same read-out and setting: next, “angiotensin II (DRVYIHPF; Angiotensin-2; UniProt P01019 25-32, looked up) [ATII]”: “no detectable degradation at up to 480 min”.
angiotensin II [ATII]: in the data set with HEK-AT1AR cells, the “Resensitization of ATII-induced Ca2+ signaling at 2 h” value is 96 ± 3%.
